Source: PMC12123421 (Journal of medicinal chemistry, 2022)
Entries after “also recorded” stand apart in the source; their conditions may differ.

What was measured:
P. gingivalis ATCC 33277 [1] = assay: Percent growth inhibition of planktonic P. gingivalis, colorimetric WST-1 assay; type: cell-based, Porphyromonas gingivalis; conditions: for P. gingivalis growth inhibition: 2.5 h after addition of WST-1; for inhibition at 100 µM / inhibition at 10 µM: Porphyromonas gingivalis, ATCC33277, read-out: P. gingivalis growth inhibition
HEK-293 = assay: Mammalian cytotoxicity assay; type: cell-based, human; conditions: for concentration up to which no toxicity was exhibited (HEK-293): range 0–62.6 μg/mL, 24 h; for non-toxic concentration as fold of bactericidal concentration (HEK-293): vs bactericidal concentration against P. gingivalis
How it was run: (§1)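 Cells counted at about 80% confluence and seeded in 96-well plates: 10,000 cells/well for HEK-293, 3,000 cells/well for BEAS-2B and HepG2. Adhered 16 h at 37 °C, 5% CO2. Fresh medium with test compound at 0–62.6 μg/mL (from 1000× stocks) or 0.1% DMSO added, 24 h. Resazurin added 6 h; fluorescence read at 560/590 nm. Survival expressed relative to DMSO wells after medium-only blank subtraction.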

BEAS-2B = assay: Mammalian cytotoxicity assay; type: cell-based, human; conditions: for concentration up to which no toxicity was observed (BEAS-2B): range 0–62.6 μg/mL, 24 h; for non-toxic concentration as fold of bactericidal concentration (BEAS-2B): vs bactericidal concentration against P. gingivalis
How it was run: as §1

HepG2 = assay: Mammalian cytotoxicity assay; type: cell-based; conditions: for concentration up to which no toxicity was exhibited (HepG2): range 0–62.6 μg/mL, 24 h; for non-toxic concentration as fold of bactericidal concentration (HepG2): vs bactericidal concentration against P. gingivalis
How it was run: as §1

P. gingivalis ATCC 33277 [2] = assay: Colony forming unit; type: cell-based, Porphyromonas gingivalis; conditions: 24 h exposure, CFUs counted after 5 days
How it was run: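 P. gingivalis ATCC 33277 at 1 × 10^8 cells/well, grown exponentially in supplemented BHI under anaerobic conditions in 96-well plates. Exposed 24 h to test compound in DMSO at 1, 10 or 100 μM. Negative controls were medium or DMSO; positive controls were tetracycline 2.81 μM and zafirlukast 25 and 50 μM. Cultures diluted 1:400, spread on blood agar, and CFUs counted after 5 days anaerobic.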

[3] = Cytotoxic effect on oral epithelial cells; type: cell-based, human; conditions: human, OKF6/hTERT immortalized oral keratinocyte cells
[4] = tested on: immortalized oral keratinocyte (OKF6) cells; assay: Cytotoxic effect on oral epithelial cells; type: cell-based, human; conditions: 24 h, microscopy
F. nucleatum ATCC 25586 = assay: Percent growth inhibition, colorimetric WST-1 assay; type: cell-based, Fusobacterium nucleatum; conditions: 24 h, 30 min after addition of WST-1
How it was run: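 F. nucleatum was grown in supplemented BHI to log phase (3–4 h after subculture), then seeded at 10^8 cells/well in 90 μL. It was exposed anaerobically to test compound in DMSO (1, 10, 100 μM) for 24 h. WST-1 reagent was added, and absorbance was read at 405 nm (reference 600 nm). % inhibition = 100 × [OD(control) − OD(treated)]/OD(control).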

[5] = tested on: P. gingivalis ATCC 33277 biofilm; assay: Inhibition of mono-species biofilm growth, safranin staining; type: cell-based, Porphyromonas gingivalis; conditions: at all concentrations tested (10, 25, 50, and 100 μM), 48 h
How it was run: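 P. gingivalis ATCC 33277 at 1 × 10^8 bacteria/well, grown logarithmically in supplemented BHI in 96-well plates. Exposed to test compound in DMSO (10, 25, 50, 100 μM) for 48 h, anaerobic, gentle shaking. Negative controls were medium or DMSO; positive controls were tetracycline 2.81 μM and zafirlukast 50 μM. Medium removed, biofilm washed three times with PBS, stained with 0.1% safranin, and percentage biofilm growth determined.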

[6] = tested on: murine red blood cells (mRBCs); assay: Hemolytic activity against murine red blood cells; type: cell-based; conditions: at concentrations up to 27 μg/mL, data not shown
[7] = at all concentrations tested (1, 10, and 100 μM)

Compound: COc1ccc(Cc2cn(C)c3ccc([N+](=O)[O-])cc23)cc1C(=O)NS(=O)(=O)c1ccccc1F [Compound 21a]
- P. gingivalis growth inhibition (P. gingivalis ATCC 33277 [1]; 100 μM, 24 h): comparable or superior activity
- inhibition at 100 µM (P. gingivalis ATCC 33277 [1]): 61 to 73%
- concentration up to which no toxicity was exhibited (HEK-293) (HEK-293): up to 62.6 μg/mL
- non-toxic concentration as fold of bactericidal concentration (HEK-293) (HEK-293): 11- to 13 fold
- concentration up to which no toxicity was observed (BEAS-2B) (BEAS-2B): up to 62.6 μg/mL
- non-toxic concentration as fold of bactericidal concentration (BEAS-2B) (BEAS-2B): 11- to 13 fold
- concentration up to which no toxicity was exhibited (HepG2) (HepG2): up to 62.6 μg/mL
- non-toxic concentration as fold of bactericidal concentration (HepG2) (HepG2): 11- to 13 fold

Compound: COc1ccc(Cc2cn(C)c3ccc([N+](=O)[O-])cc23)cc1C(=O)NS(=O)(=O)c1ccccc1Cl [Compound 21b]
- P. gingivalis growth inhibition (P. gingivalis ATCC 33277 [1]; 100 μM, 24 h): comparable or superior activity
- inhibition at 100 µM (P. gingivalis ATCC 33277 [1]): 61 to 73%
- growth inhibition by CFU assay (bactericidal activity) (P. gingivalis ATCC 33277 [2]; 10 μM, 10 µM): bactericidal
- viability at 24 h, 10 µM [3]: 9 to 63%
- viability at 24 h, 100 µM [3]: 5 to 23%
- cytotoxicity to OKF6 cells by cell morphology and density ([4]; 100 μM): slight increase in cytotoxicity
- concentration up to which no toxicity was exhibited (HEK-293) (HEK-293): up to 62.6 μg/mL
- non-toxic concentration as fold of bactericidal concentration (HEK-293) (HEK-293): 11- to 13 fold
- concentration up to which no toxicity was observed (BEAS-2B) (BEAS-2B): up to 31.3 μg/mL
- non-toxic concentration as fold of bactericidal concentration (BEAS-2B) (BEAS-2B): 6 fold
- concentration up to which no toxicity was exhibited (HepG2) (HepG2): up to 62.6 μg/mL
- non-toxic concentration as fold of bactericidal concentration (HepG2) (HepG2): 11- to 13 fold

Compound: COc1ccc(Cc2cn(C)c3ccc([N+](=O)[O-])cc23)cc1C(=O)NS(=O)(=O)c1ccccc1Br [Compound 21c]
- P. gingivalis growth inhibition (P. gingivalis ATCC 33277 [1]; 100 μM, 24 h): comparable or superior activity
- inhibition at 100 µM (P. gingivalis ATCC 33277 [1]): 61 to 73%
- growth inhibition by CFU assay (bactericidal activity) (P. gingivalis ATCC 33277 [2]; 10 μM, 10 µM): bactericidal
- viability at 24 h, 10 µM [3]: 9 to 63%
- viability at 24 h, 100 µM [3]: 5 to 23%
- cytotoxicity to OKF6 cells by cell morphology and density ([4]; 10 μM): low toxicity
- cytotoxicity to OKF6 cells by cell morphology and density ([4]; 100 μM): slight increase in cytotoxicity
- concentration up to which no toxicity was exhibited (HEK-293) (HEK-293): up to 62.6 μg/mL
- non-toxic concentration as fold of bactericidal concentration (HEK-293) (HEK-293): 11- to 13 fold
- concentration up to which no toxicity was observed (BEAS-2B) (BEAS-2B): up to 31.3 μg/mL
- non-toxic concentration as fold of bactericidal concentration (BEAS-2B) (BEAS-2B): 6 fold
- concentration up to which no toxicity was exhibited (HepG2) (HepG2): up to 62.6 μg/mL
- non-toxic concentration as fold of bactericidal concentration (HepG2) (HepG2): 11- to 13 fold

Compound: COc1ccc(Cc2cn(C)c3ccc([N+](=O)[O-])cc23)cc1C(=O)NS(=O)(=O)c1c(F)cccc1F [Compound 21d]
- P. gingivalis growth inhibition (P. gingivalis ATCC 33277 [1]; 100 μM, 24 h): comparable or superior activity
- inhibition at 100 µM (P. gingivalis ATCC 33277 [1]): 61 to 73%
- growth inhibition against F. nucleatum (F. nucleatum ATCC 25586; 1 μM): no activity
- growth inhibition against F. nucleatum (F. nucleatum ATCC 25586; 10 μM): no activity
- growth inhibition by CFU assay (bactericidal activity) (P. gingivalis ATCC 33277 [2]; 10 μM): not bactericidal

Compound: COc1ccc(Cc2cn(C)c3ccc([N+](=O)[O-])cc23)cc1C(=O)NS(=O)(=O)c1ccc([N+](=O)[O-])cc1 [Compound 21g]
- P. gingivalis growth inhibition (P. gingivalis ATCC 33277 [1]; 10 μM, 24 h): comparable or superior activity
- P. gingivalis growth inhibition (P. gingivalis ATCC 33277 [1]; 100 μM, 24 h): comparable or superior activity
- growth inhibition by CFU assay (bactericidal activity) (P. gingivalis ATCC 33277 [2]; 10 μM): bactericidal
- biofilm growth [5]: at least 86%

Compound: CCn1cc(Cc2ccc(OC)c(C(=O)NS(=O)(=O)c3ccc([N+](=O)[O-])cc3)c2)c2cc([N+](=O)[O-])ccc21 [Compound 22g]
- P. gingivalis growth inhibition (P. gingivalis ATCC 33277 [1]; 10 μM, 24 h): comparable or superior activity
- P. gingivalis growth inhibition (P. gingivalis ATCC 33277 [1]; 100 μM, 24 h): comparable or superior activity
- growth inhibition by CFU assay (bactericidal activity) (P. gingivalis ATCC 33277 [2]; 10 μM): not bactericidal

Compound: CCCn1cc(Cc2ccc(OC)c(C(=O)NS(=O)(=O)c3ccccc3F)c2)c2cc([N+](=O)[O-])ccc21 [Compound 23a]
- P. gingivalis growth inhibition (P. gingivalis ATCC 33277 [1]; 1 μM, 24 h): little to no activity

Compound: CCCn1cc(Cc2ccc(OC)c(C(=O)NS(=O)(=O)c3ccc([N+](=O)[O-])cc3)c2)c2cc([N+](=O)[O-])ccc21 [Compound 23g]
- P. gingivalis growth inhibition (P. gingivalis ATCC 33277 [1]; 1 μM, 24 h): comparable or superior activity
- P. gingivalis growth inhibition (P. gingivalis ATCC 33277 [1]; 10 μM, 24 h): comparable or superior activity
- P. gingivalis growth inhibition (P. gingivalis ATCC 33277 [1]; 100 μM, 24 h): comparable or superior activity
- inhibition at 10 µM (P. gingivalis ATCC 33277 [1]): 77 to 90%
- P. gingivalis growth inhibition (P. gingivalis ATCC 33277 [1]; [7]): 60–90%
- growth inhibition by CFU assay (bactericidal activity) (P. gingivalis ATCC 33277 [2]; 10 μM): not bactericidal

Compound: CCCCn1cc(Cc2ccc(OC)c(C(=O)NS(=O)(=O)c3ccccc3F)c2)c2cc([N+](=O)[O-])ccc21 [Compound 24a]
- P. gingivalis growth inhibition (P. gingivalis ATCC 33277 [1]; 1 μM, 24 h): little to no activity

Compound: CCCCn1cc(Cc2ccc(OC)c(C(=O)NS(=O)(=O)c3ccc([N+](=O)[O-])cc3)c2)c2cc([N+](=O)[O-])ccc21 [Compound 24g]
- P. gingivalis growth inhibition (P. gingivalis ATCC 33277 [1]; 1 μM, 24 h): comparable or superior activity
- P. gingivalis growth inhibition (P. gingivalis ATCC 33277 [1]; 10 μM, 24 h): comparable or superior activity
- P. gingivalis growth inhibition (P. gingivalis ATCC 33277 [1]; 100 μM, 24 h): comparable or superior activity
- inhibition at 10 µM (P. gingivalis ATCC 33277 [1]): 77 to 90%
- P. gingivalis growth inhibition (P. gingivalis ATCC 33277 [1]; [7]): 69–90%
- growth inhibition by CFU assay (bactericidal activity) (P. gingivalis ATCC 33277 [2]; 100 μM): bactericidal activity
- viability at 24 h, 10 µM [3]: 9 to 63%
- viability at 24 h, 100 µM [3]: 5 to 23%
- cytotoxicity to OKF6 cells by cell morphology and density ([4]; 10 μM): low toxicity; also recorded: little to no cytotoxicity
- cytotoxicity to OKF6 cells by cell morphology and density ([4]; 100 μM): slight decrease in cell density

Compound: COc1ccc(Cc2cn(CC(C)C)c3ccc([N+](=O)[O-])cc23)cc1C(=O)NS(=O)(=O)c1ccc([N+](=O)[O-])cc1 [Compound 25g]
- P. gingivalis growth inhibition (P. gingivalis ATCC 33277 [1]; 100 μM, 24 h): comparable or superior activity
- inhibition at 100 µM (P. gingivalis ATCC 33277 [1]): 61 to 73%
- growth inhibition by CFU assay (bactericidal activity) (P. gingivalis ATCC 33277 [2]; 10 μM): not bactericidal

Compound: COc1cc(C(=O)NS(=O)(=O)c2ccccc2C)ccc1Cc1cn(C)c2ccc(NC(=O)OC3CCCC3)cc12 [ZAF, zafirlukast, reference compound]
- viability at 24 h, 25 µM [3]: 41%
- concentration up to which no toxicity was exhibited (HEK-293) (HEK-293): up to 31.3 μg/mL
- concentration up to which no toxicity was observed (BEAS-2B) (BEAS-2B): up to 62.6 μg/mL
- concentration up to which no toxicity was exhibited (HepG2) (HepG2): up to 62.6 μg/mL

Compound: C[C@@H]1[C@H](O)[C@@H](C)/C=C/C=C/C=C/C=C/C=C/C=C/C=C/[C@H](O[C@@H]2O[C@H](C)[C@@H](O)[C@H](N)[C@@H]2O)C[C@@H]2O[C@](O)(C[C@@H](O)C[C@@H](O)[C@H](O)CC[C@@H](O)C[C@@H](O)CC(=O)O[C@H]1C)C[C@H](O)[C@H]2C(=O)O [amphotericin B]
- hemolytic activity [6]: 0%
